The values that follow come from ChEMBL document CHEMBL2046418, “Pyrrolidinobenzoic acid inhibitors of influenza virus neuraminidase: the hydrophobic side chain influences type A subtype selectivity” (Bioorg Med Chem, 2012).

Experiment [1] deals with T1, Neuraminidase (Influenza A virus, UniProt B4URF0). Briefly: Inhibition of Influenza A virus (A/Uruguay/716/2007(H3N2)) neuraminidase using fluorogenic substrate 2'-(4-methylumbelliferyl)-alpha-D-N-acetylneuraminic acid preincubated with inhibitor for 30 mins measured after 15 mins by fluorescence analysis. A digest of the protocol: (§1)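 Purified intact virions served as the NA source. They were preincubated 30 min at room temperature with two-fold inhibitor dilutions in 50 mM sodium acetate pH 6.0, 100 µM CaCl2, 320 µM MgCl2 and 60 mM NaCl. 100 µM MUNANA was added, then incubated 15 min at 37 °C and stopped with 5 volumes 0.2 M glycine-NaOH pH 11. IC50 came from a log(inhibitor)-normalized response fit, cross-checked from the linear region of fractional activity versus concentration.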

The target in experiment [2] is T1, Neuraminidase. Briefly: Inhibition of Influenza A virus (A/Brisbane/59/2007(H1N1)) neuraminidase using fluorogenic substrate 2'-(4-methylumbelliferyl)-alpha-D-N-acetylneuraminic acid preincubated with inhibitor for 30 mins measured after 15 mins by fluorescence analysis. In outline: as §1
Experiment [3] has as its target T1, Neuraminidase. Briefly: Inhibition of Influenza A virus (A/Solomon Islands/3/2006(H1N1)) neuraminidase using fluorogenic substrate 2'-(4-methylumbelliferyl)-alpha-D-N-acetylneuraminic acid preincubated with inhibitor for 30 mins measured after 15 mins by fluorescence analysis. In outline: as §1
Experiment [4] is described as follows: Inhibition of Influenza B virus (B/Malayasia/5206/04) neuraminidase using fluorogenic substrate 2'-(4-methylumbelliferyl)-alpha-D-N-acetylneuraminic acid preincubated with inhibitor for 30 mins measured after 15 mins by fluorescence analysis. In outline:
as §1

In experiment [5] the target is T1, Neuraminidase. Briefly: Inhibition of Influenza A virus (A/Wisconsin/67/2005(H3N2)) neuraminidase using fluorogenic substrate 2'-(4-methylumbelliferyl)-alpha-D-N-acetylneuraminic acid preincubated with inhibitor for 30 mins measured after 15 mins by fluorescence analysis. In outline:
as §1

Experiment [6] in a line: Inhibition of Influenza B virus (B/Malaysia/2506/2004) neuraminidase using fluorogenic substrate 2'-(4-methylumbelliferyl)-alpha-D-N-acetylneuraminic acid preincubated with inhibitor for 30 mins measured after 15 mins by fluorescence analysis. A digest of the protocol:
as §1

The target of experiment [7] is T1, Neuraminidase. As to the kind of experiment: Inhibition of Influenza A virus (A/Oklahoma/3052/2009(H1N1)) neuraminidase using fluorogenic substrate 2'-(4-methylumbelliferyl)-alpha-D-N-acetylneuraminic acid preincubated with inhibitor for 30 mins measured after 15 mins by fluorescence analysis. In outline: as §1
For experiment [8], the target named is Neuraminidase (Influenza A virus (A/Puerto Rico/8/1934(H1N1)), UniProt P03468). Briefly: Inhibition of Influenza A virus (A/Puerto Rico/8/1934(H1N1)) neuraminidase using fluorogenic substrate 2'-(4-methylumbelliferyl)-alpha-D-N-acetylneuraminic acid preincubated with inhibitor for 30 mins measured after 15 mins by fluorescence analysis. A digest of the protocol:
(§2)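 Enzyme source was purified intact virions. Then 100 μM 2'-(4-methylumbelliferyl)-α-D-N-acetylneuraminic acid was added and incubated 15 min at 37 °C. Reactions were stopped with 0.2 M glycine-NaOH pH 11. IC50 came from normalized log(inhibitor)-response fitting, cross-checked against the linear region of fractional activity versus concentration.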

Experiment [9] deals with Neuraminidase (Influenza A virus (strain A/Udorn/307/1972 H3N2), UniProt P0DOF9). Briefly: Inhibition of Influenza A virus (A/udorn/1972(H3N2)) neuraminidase using fluorogenic substrate 2'-(4-methylumbelliferyl)-alpha-D-N-acetylneuraminic acid preincubated with inhibitor for 30 mins measured after 15 mins by fluorescence analysis. A digest of the protocol: as §1
Experiment [10] has as its target Neuraminidase (Influenza B virus (strain B/Lee/1940), UniProt P03474). Briefly: Inhibition of Influenza B virus (B/Lee/1940) neuraminidase using fluorogenic substrate 2'-(4-methylumbelliferyl)-alpha-D-N-acetylneuraminic acid preincubated with inhibitor for 30 mins measured after 15 mins by fluorescence analysis. A digest of the protocol:
as §2

The target of experiment [11] is T1, Neuraminidase. As to the kind of experiment: Inhibition of influenza A virus avian N9 neuraminidase.
The target in experiment [12] is T1, Neuraminidase. As to the kind of experiment: Inhibition of influenza A virus neuraminidase. In outline:
as §2

Experiment [13] can be described thus: Inhibition of influenza B virus neuraminidase. In outline: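 Purified intact influenza B virions as neuraminidase source. Preincubated 30 min at room temperature with two-fold inhibitor dilutions in 50 mM sodium acetate pH 6.0, 100 μM CaCl2, 320 μM MgCl2, 60 mM NaCl. Then 100 μM 2'-(4-methylumbelliferyl)-α-D-N-acetylneuraminic acid, 15 min at 37 °C, stopped with 5 volumes 0.2 M glycine-NaOH pH 11. Fluorescence read-out. IC50 from log(inhibitor) vs normalized response, cross-checked against the linear region of the fractional-activity curve.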

Consider `CC(C)OCc1cc(C(=O)O)ccc1N1C(=O)CCC1(CO)CO`, for which the concentration for half-maximal inhibition (IC50) (usually the concentration that inhibits the measured activity by half) is 4000 µM on Neuraminidase [1] and > 10000 µM on Neuraminidase [2].
Regarding `CCC(C)OCc1cc(C(=O)O)ccc1N1C(=O)CCC1(CO)CO` (centres undefined), the half-inhibitory concentration (IC50) is 0.2 µM at Neuraminidase [1], 11 µM against Neuraminidase [3] and 80 µM in experiment [4].
For `CCC(CC)OCc1cc(C(=O)O)ccc1N1C(=O)CCC1(CO)CO`, the IC50 at Neuraminidase [1] was 0.5 µM; against Neuraminidase [2], 1 µM; against Neuraminidase [3] it was 0.8 µM; in experiment [4], 30 µM.
On to `O=C(O)c1ccc(N2C(=O)CCC2(CO)CO)c(COc2ccccc2)c1`, for which the IC50 against Neuraminidase [1] was 40 µM; against Neuraminidase [3], 400 µM.
On to `O=C(O)c1ccc(N2C(=O)CCC2(CO)CO)c(COCc2ccccc2)c1`, for which the figures for the IC50 against Neuraminidase [1] and against Neuraminidase [3] were 200 µM and 1600 µM, respectively.
Consider `CCCC(CCC)Cc1cc(C(=O)O)ccc1N1C(=O)CCC1(CO)CO`, for which the IC50 came to 0.5 µM on Neuraminidase [5] and 190 µM in experiment [6].
For the molecule `CCC(=Cc1cc(C(=O)O)ccc1N1C(=O)CCC1(CO)CO)CC`, the 50% inhibitory concentration (IC50) came out at 0.41 µM against Neuraminidase [5], 3.4 µM on Neuraminidase [7] and 120 µM in [6].
As to `CC(C)Cc1cc(C(=O)O)ccc1N1C(=O)CCC1(CO)CO`, the concentration for half-maximal inhibition (IC50) at Neuraminidase [1] turned out to be 3 µM; in [6], 140 µM.
Regarding `CCC(CC)Cc1cc(C(=O)O)ccc1N1C(=O)CCC1(CO)CO`, the half-inhibitory concentration (IC50) was found to be 0.2 µM against Neuraminidase [5], 3.2 µM against Neuraminidase [7] and 32 µM in experiment [6].
In the case of `CCC(CC)Nc1cc(C(=O)O)ccc1N1C(=O)CCC1(CO)CO`, the IC50 in experiment [8] is 79 µM; on Neuraminidase [9], 0.49 µM; at Neuraminidase [10] it was 271 µM; on Neuraminidase [11] it was 0.048 µM.
As for `CC(=O)N[C@H]1[C@H]([C@H](O)[C@H](O)CO)OC(C(=O)O)=C[C@@H]1O` [NEU5AC2EN], the Ki (on Neuraminidase [12]; in experiment [13]) was 4 µM throughout.
